ChEMBL document CHEMBL1140666, “Synthesis and evaluation of alpha,beta-unsaturated alpha-aryl-substituted fosmidomycin analogues as DXR inhibitors” (Bioorg Med Chem Lett, 2007)

Assay: Inhibition of Escherichia coli DXR
Summary of the method: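 Recombinant E. coli DXR was used. Conversion of substrate DOXP to MEP was followed through the reaction's NADPH dependence, and IC50 was derived from this.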

IC50	SMILES
0.059 µM	O=CN(O)CCC(c1ccc(Cl)c(Cl)c1)P(=O)(O)O (configuration not stated)
> 30 µM	CC(=O)N(O)C/C=C(/c1ccccc1)P(=O)(O)O
> 30 µM	CC(=O)N(O)C/C=C(/c1cccc([N+](=O)[O-])c1)P(=O)(O)O
34 µM	CC(=O)N(O)C/C=C(/c1ccc([N+](=O)[O-])cc1)P(=O)(O)O
> 30 µM	CC(=O)N(O)C/C=C(/c1ccsc1)P(=O)(O)O
5.7 µM	CC(=O)N(O)C/C=C(\c1ccccc1)P(=O)(O)O
16 µM	CC(=O)N(O)C/C=C(\c1ccc(C#N)cc1)P(=O)(O)O
5.5 µM	CC(=O)N(O)C/C=C(\c1ccc(Cl)c(Cl)c1)P(=O)(O)O
42 µM	CC(=O)N(O)C/C=C(/c1cccs1)P(=O)(O)O
0.034 µM	O=CN(O)CCCP(=O)(O)O [FOSMIDOMYCIN]

SMILES	IC50
CC(=O)N(O)C/C=C(\Br)P(=O)(O)O	0.45 µM
CC(=O)N(O)CCCP(=O)(O)O [FR-900098]	0.032 µM
